# Source: ChEMBL document CHEMBL4602736, “Progress in the Field of Aldehyde Dehydrogenase Inhibitors: Novel Imidazo[1,2-a]pyridines against the 1A Family” (ACS Med Chem Lett, 2020)
# Activity calls are given as the source filed them. The calls are words filed in the database; no cut-off is given here.
# Experiments:
# [1] = molecular target: T1, Retinaldehyde dehydrogenase 3 (Homo sapiens) (UniProt P47895); experiment: Inhibition of human recombinant ALDH1A3 assessed as remaining enzyme activity at 25 uM pre-incubated for 5 mins before acetaldehyde addition by continuous spectrometric assay relative to control
# T1 sequence (whole entry): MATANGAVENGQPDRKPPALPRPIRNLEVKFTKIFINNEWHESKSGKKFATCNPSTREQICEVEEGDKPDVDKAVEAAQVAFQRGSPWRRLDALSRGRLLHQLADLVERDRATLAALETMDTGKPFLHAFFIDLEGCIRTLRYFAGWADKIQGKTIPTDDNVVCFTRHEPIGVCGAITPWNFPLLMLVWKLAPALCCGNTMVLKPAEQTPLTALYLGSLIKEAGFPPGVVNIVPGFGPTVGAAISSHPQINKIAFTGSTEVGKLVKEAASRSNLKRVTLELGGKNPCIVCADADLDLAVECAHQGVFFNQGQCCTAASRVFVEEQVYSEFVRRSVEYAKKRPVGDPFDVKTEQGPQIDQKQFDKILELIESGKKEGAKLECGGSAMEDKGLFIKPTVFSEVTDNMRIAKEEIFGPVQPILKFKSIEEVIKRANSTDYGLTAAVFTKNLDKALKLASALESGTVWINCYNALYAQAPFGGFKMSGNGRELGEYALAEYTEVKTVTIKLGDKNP
# Method in brief: (§1)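 Preliminary single-concentration screen at 25 μM against human recombinant ALDH1A1, ALDH1A2 and ALDH1A3, scored as residual enzyme activity versus control.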
# [2] = molecular target: T2, Aldehyde dehydrogenase 1A1 (Homo sapiens) (UniProt P00352); experiment: Inhibition of human recombinant ALDH1A1 assessed as remaining enzyme activity at 25 uM pre-incubated for 5 mins before acetaldehyde addition by continuous spectrometric assay relative to control; method in brief: as §1
# T2 sequence (whole entry): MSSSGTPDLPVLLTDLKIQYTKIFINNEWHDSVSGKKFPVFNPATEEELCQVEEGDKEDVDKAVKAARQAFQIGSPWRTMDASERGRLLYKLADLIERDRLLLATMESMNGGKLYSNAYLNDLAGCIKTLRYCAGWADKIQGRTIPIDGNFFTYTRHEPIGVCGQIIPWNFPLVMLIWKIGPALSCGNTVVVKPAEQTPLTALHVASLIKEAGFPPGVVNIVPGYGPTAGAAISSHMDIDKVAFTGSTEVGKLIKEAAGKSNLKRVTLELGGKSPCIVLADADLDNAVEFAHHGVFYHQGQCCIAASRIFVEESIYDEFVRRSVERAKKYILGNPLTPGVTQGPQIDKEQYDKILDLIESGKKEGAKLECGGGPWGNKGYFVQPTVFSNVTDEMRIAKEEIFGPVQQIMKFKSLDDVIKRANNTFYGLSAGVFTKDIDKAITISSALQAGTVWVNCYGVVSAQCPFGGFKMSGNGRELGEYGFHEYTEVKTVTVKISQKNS
# [3] = molecular target: T3, Retinal dehydrogenase 2 (Homo sapiens) (UniProt O94788); experiment: Inhibition of human recombinant ALDH1A2 assessed as remaining enzyme activity at 25 uM pre-incubated for 5 mins before acetaldehyde addition by continuous spectrometric assay relative to control; method in brief: as §1
# T3 sequence (whole entry): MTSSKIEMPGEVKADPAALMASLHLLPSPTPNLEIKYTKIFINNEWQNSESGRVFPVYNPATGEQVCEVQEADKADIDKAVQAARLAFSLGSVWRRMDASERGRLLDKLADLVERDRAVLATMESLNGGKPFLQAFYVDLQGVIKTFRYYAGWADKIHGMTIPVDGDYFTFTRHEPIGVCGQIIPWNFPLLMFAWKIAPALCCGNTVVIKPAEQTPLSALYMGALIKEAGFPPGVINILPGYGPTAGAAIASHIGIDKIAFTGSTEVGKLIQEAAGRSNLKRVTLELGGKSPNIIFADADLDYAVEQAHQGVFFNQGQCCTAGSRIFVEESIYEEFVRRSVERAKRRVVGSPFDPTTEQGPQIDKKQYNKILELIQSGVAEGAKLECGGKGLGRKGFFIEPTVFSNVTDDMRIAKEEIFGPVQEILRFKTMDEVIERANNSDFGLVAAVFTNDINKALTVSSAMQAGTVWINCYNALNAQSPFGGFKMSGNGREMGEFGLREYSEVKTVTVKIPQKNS
# [4] = molecular target: T4, Aldehyde dehydrogenase 1A1 (Homo sapiens, UniProt P00352); experiment: Inhibition of human recombinant ALDH1A1 pre-incubated for 5 mins before acetaldehyde addition by continuous spectrometric assay relative to control
# T4 sequence (P00352 whole entry): T2 sequence (whole entry)
# Method in brief: (§2)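 IC50 is the concentration giving 50% inhibition of the human recombinant isoform. Compounds with no significant inhibition at 25 μM were listed as not active and had no IC50 determined.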
# [5] = molecular target: T5, Retinaldehyde dehydrogenase 3 (Homo sapiens, UniProt P47895); experiment: Inhibition of human recombinant ALDH1A3 pre-incubated for 5 mins before acetaldehyde addition by continuous spectrometric assay relative to control; method in brief: as §2
# T5 sequence (P47895 whole entry): T1 sequence (whole entry)
# Retinal dehydrogenase 2 [6] = molecular target: T6, Retinal dehydrogenase 2 (Homo sapiens, UniProt O94788); experiment: Inhibition of human recombinant ALDH1A2 pre-incubated for 5 mins before acetaldehyde addition by continuous spectrometric assay relative to control; method in brief: as §2
# T6 sequence (O94788 whole entry): T3 sequence (whole entry)
# U-87 MG = experiment: Antiproliferative activity against human U87MG cells assessed as reduction in cell vitality at 100 nM to 10 uM incubated for 72 hrs by MTT assay; assay type: functional, cell-based; conditions: U-87MG ATCC
# [7] = molecular target: T5, Retinaldehyde dehydrogenase 3; experiment: Competitive inhibition of human recombinant ALDH1A3 pre-incubated for 5 mins before acetaldehyde addition by continuous spectrometric assay relative to control
# Retinal dehydrogenase 2 [8] = molecular target: T6, Retinal dehydrogenase 2; experiment: Competitive inhibition of human recombinant ALDH1A2 pre-incubated for 5 mins before acetaldehyde addition by continuous spectrometric assay relative to control
# [9] = molecular target: T4, Aldehyde dehydrogenase 1A1; experiment: Competitive inhibition of human recombinant ALDH1A1 pre-incubated for 5 mins before acetaldehyde addition by continuous spectrometric assay relative to control
Activity [1] [%],Activity [2] [%],Activity [3] [%],IC50 [4],IC50 [5] [µM],IC50 (Retinal dehydrogenase 2 [6]),IC50 (Retinal dehydrogenase 2 [6]; read-out: IC50) [µM],IC50 ([4]; read-out: IC50) [µM],Ki [7] [µM],Ki (Retinal dehydrogenase 2 [8]) [µM],Ki [9] [µM],Compound,Activity (U-87 MG)
50 to 75,75 to 100,25 to 50,Not Active,7.2,Not Active,–,–,–,–,–,COc1cccc(-c2cn3cccc(-c4ccc(F)cc4)c3n2)c1,–
75 to 100,75 to 100,75 to 100,–,–,–,–,–,–,–,–,COc1cccc(-c2cn3cccc(-c4ccc(-c5ccccc5)cc4)c3n2)c1,–
50 to 75,75 to 100,75 to 100,–,–,–,–,–,–,–,–,COC(=O)c1ccc(-c2cccn3cc(-c4ccc(OC)cc4)nc23)cc1,–
50 to 75,75 to 100,50 to 75,Not Active,4.3,Not Active,–,–,–,–,–,COc1cccc(-c2cn3cccc(-c4ccc(Cl)cc4)c3n2)c1,–
50 to 75,75 to 100,50 to 75,–,–,–,–,–,–,–,–,Cc1ccc(-c2cn3cccc(-c4ccccc4)c3n2)cc1,–
50 to 75,75 to 100,50 to 75,–,5.5,–,27.6,168,8.7,27.6,168,Clc1ccc(-c2cccn3cc(-c4ccccc4)nc23)cc1,Active
75 to 100,75 to 100,75 to 100,–,–,–,–,–,–,–,–,COc1ccc(-c2cn3cccc(-c4ccc(F)cc4)c3n2)cc1,–
25 to 50,75 to 100,25 to 50,Not Active,6,Not Active,–,–,–,–,–,Fc1ccc(-c2cccn3cc(-c4ccccc4)nc23)cc1,–
75 to 100,75 to 100,75 to 100,–,–,–,–,–,–,–,–,COc1ccc(-c2cn3cccc(-c4ccc(Cl)cc4)c3n2)cc1,–
0 to 25,75 to 100,25 to 50,Not Active,0.66,Not Active,–,–,0.12,0.92,79.5,COC(=O)c1ccc(-c2cccn3cc(-c4ccccc4)nc23)cc1,–
50 to 75,75 to 100,75 to 100,–,–,–,–,–,–,–,–,Cc1ccc(-c2cn3cccc(-c4ccc(Cl)cc4)c3n2)cc1,–

# The remaining lines, values behind:
Compound,Activity [1] [%],Activity [2] [%],Activity [3] [%],IC50 [4],IC50 [5] [µM],IC50 (Retinal dehydrogenase 2 [6]),IC50 (Retinal dehydrogenase 2 [6]; read-out: IC50) [µM],IC50 ([4]; read-out: IC50) [µM],Ki [7] [µM],Ki (Retinal dehydrogenase 2 [8]) [µM],Ki [9] [µM],Activity (U-87 MG)
COc1ccc(-c2cn3cccc(-c4cc(OC)c(OC)c(OC)c4)c3n2)cc1,75 to 100,75 to 100,75 to 100,–,–,–,–,–,–,–,–,–
COc1cccc(-c2cn3cccc(-c4cc(OC)c(OC)c(OC)c4)c3n2)c1,75 to 100,75 to 100,75 to 100,–,–,–,–,–,–,–,–,–
c1ccc(-c2cn3cccc(-c4ccccc4)c3n2)cc1,50 to 75,75 to 100,50 to 75,Not Active,80.6,–,61.4,–,–,–,–,–
O=C(COc1ccc(-c2cccn3cc(-c4ccccc4)nc23)cc1)c1ccccc1,75 to 100,75 to 100,75 to 100,–,–,–,–,–,–,–,–,–
CC(C)Cc1ccc(-c2cccn3cc(-c4ccccc4)nc23)cc1,75 to 100,50 to 75,75 to 100,–,–,–,–,–,–,–,–,–
Cc1ccc(-c2cn3cccc(-c4ccc(F)cc4)c3n2)cc1,75 to 100,75 to 100,50 to 75,–,–,–,–,–,–,–,–,–
COc1ccc(-c2cn3cccc(-c4cc(OC)cc(OC)c4)c3n2)cc1,75 to 100,75 to 100,75 to 100,–,–,–,–,–,–,–,–,–
COc1ccc(-c2cn3cccc(-c4ccc(-c5ccccc5)cc4)c3n2)cc1,75 to 100,50 to 75,75 to 100,–,–,–,–,–,–,–,–,–
c1ccc(-c2ccc(-c3cccn4cc(-c5ccccc5)nc34)cc2)cc1,75 to 100,75 to 100,75 to 100,–,–,–,–,–,–,–,–,–
